Assays:
[1] = target: biotinylated BSA (serum albumin) (Bos taurus, UniProt P02769); assay: Kinetic binding assay by biolayer interferometry; design: species or system bovine
Method in brief: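 Biolayer interferometry on streptavidin biosensors. Steps: PBS baseline 60 s; biotin-BSA load (1 µg/mL) 600 s; PBS 60 s; biocytin quench (1 µg/mL) 180 s; PBS 60 s; test compound association 600 s; dissociation 600 s. Nonspecific signal subtracted, taken from BSA-loaded sensor in buffer alone and blank sensor with analyte.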

[2] = system: HCT116/SSTR2 (SSTR2+) and HCT116 (SSTR2-) cells; assay: Cell uptake/internalization; assay type: cell-based, human
Method in brief: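 HCT116/SSTR2 (transfected) and parental HCT116 cells grown in McCoy's 5A with 10% FBS at 37 °C, 5% CO2. 10^5 cells/well plated 24 h ahead, PBS-washed, then given 18.5 KBq/well 86Y-labelled tracer in 0.5 mL medium with 1% (w/v) HSA. At each time point: PBS wash, then 0.1 M NaOH lysis. For internalized fraction, surface tracer stripped first with 1 min glycine 50 mM/NaCl 100 mM, pH 2.8. Gamma-counted as % of added activity; triplicates; blocking at 24 h.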

[3] = system: HCT116/SSTR2 tumor xenografts; assay: In vivo PET in HCT116/SSTR2 xenografts; design: species or system mouse

Sequence of biotinylated BSA (serum albumin) (P02769 25-607): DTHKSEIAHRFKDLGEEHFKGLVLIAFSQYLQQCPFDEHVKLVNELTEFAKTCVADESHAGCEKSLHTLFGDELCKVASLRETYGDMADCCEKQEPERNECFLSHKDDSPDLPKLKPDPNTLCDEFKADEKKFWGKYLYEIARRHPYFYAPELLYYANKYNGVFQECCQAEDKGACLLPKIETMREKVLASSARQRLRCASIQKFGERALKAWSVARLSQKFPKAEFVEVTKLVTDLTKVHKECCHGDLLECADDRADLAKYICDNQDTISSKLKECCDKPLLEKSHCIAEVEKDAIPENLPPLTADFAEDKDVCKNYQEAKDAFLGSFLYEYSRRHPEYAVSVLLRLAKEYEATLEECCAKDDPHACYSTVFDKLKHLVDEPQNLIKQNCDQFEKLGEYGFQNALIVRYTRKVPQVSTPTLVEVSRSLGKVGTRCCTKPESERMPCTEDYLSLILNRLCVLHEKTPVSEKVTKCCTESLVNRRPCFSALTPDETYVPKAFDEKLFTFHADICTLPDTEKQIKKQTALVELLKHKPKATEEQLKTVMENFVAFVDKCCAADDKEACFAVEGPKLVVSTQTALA

| Kd [1] [µM] | SMILES | Cell uptake (percent of added radioactivity) ([2]; HCT116/SSTR2 cells, 24 h, 18.5 KBq/well, medium with 1% (w/v) HSA, triplicate) [%] | Uptake/internalization in SSTR2 positive vs SSTR2 negative cells ([2]; HCT116/SSTR2 vs HCT116, 1% HSA, p < 0.001) | Amount retained in the blood compared to ^86Y-TATE ([3]; 1 h p.i., PET quantification) [fold] | Tumor exposure to the radioisotope (AUC) compared to ^86Y-TATE ([3]; AUC of tumor radioactivity over time, non-decay corrected data) | Increase of half-life in the blood compared to ^86Y-TATE ([3]; PET quantification, i.v. 0.92 MBq (4 nmol)) [fold] |
| --- | --- | --- | --- | --- | --- | --- |
| 4.8 | Cc1cc(-c2ccc(NC(=O)[C@H](CCCCNC(=O)CCN3C(=O)CC(SCC(=O)N[C@H](Cc4ccccc4)C(=O)N[C@H]4CSSC[C@@H](C(=O)N[C@H](C(=O)O)[C@@H](C)O)NC(=O)[C@H]([C@@H](C)O)NC(=O)[C@H](CCCCN)NC(=O)[C@@H](Cc5c[nH]c6ccccc56)NC(=O)[C@H](Cc5ccc(O)cc5)NC4=O)C3=O)NC(=O)CN3CCN(CC(=O)O)CCN(CC(=O)O)CCN(CC(=O)O)CC3)c(C)c2)ccc1N=Nc1ccc2c(S(=O)(=O)O)cc(S(=O)(=O)O)c(N)c2c1O (stereo partly drawn) [EB-TATE] | – | – | – | – | – |
| – | Cc1cc(-c2ccc(NC(=O)[C@H](CCCCNC(=O)CCN3C(=O)CC(SCC(=O)N[C@H](Cc4ccccc4)C(=O)N[C@H]4CSSC[C@@H](C(=O)N[C@H](C(=O)O)[C@@H](C)O)NC(=O)[C@H]([C@@H](C)O)NC(=O)[C@H](CCCCN)NC(=O)[C@@H](Cc5c[nH]c6ccccc56)NC(=O)[C@H](Cc5ccc(O)cc5)NC4=O)C3=O)NC(=O)CN3CCN(CC(=O)O)CCN(CC(=O)O)CCN(CC(=O)O)CC3)c(C)c2)ccc1N=Nc1ccc2c(S(=O)(=O)O)cc(S(=O)(=O)O)c(N)c2c1O (stereo partly drawn) [^86Y-EB-TATE, metal not drawn] | 12.05±0.67 | significantly higher | 4 | approximately 6 fold | 2 |

From paper PMC5771089 (Theranostics, 2018)
